Measurements taken from ChEMBL document CHEMBL3526093, “Oxidative ipso substitution of 2,4-difluoro-benzylphthalazines: identification of a rare stable quinone methide and subsequent GSH conjugate” (Drug Metab Dispos, 2012).

Assays:
[1] = Half life under physiological conditions; assay type: ADME
Cytochrome P450 1A2 = target: T1, Cytochrome P450 1A2 (Homo sapiens, UniProt P05177); assay: Drug metabolism assessed as human CYP1A2-mediated quinone methide metabolite formation at 10 uM by LC/MS method; assay type: ADME; conditions: recombinant enzyme
T1 sequence (P05177 whole entry): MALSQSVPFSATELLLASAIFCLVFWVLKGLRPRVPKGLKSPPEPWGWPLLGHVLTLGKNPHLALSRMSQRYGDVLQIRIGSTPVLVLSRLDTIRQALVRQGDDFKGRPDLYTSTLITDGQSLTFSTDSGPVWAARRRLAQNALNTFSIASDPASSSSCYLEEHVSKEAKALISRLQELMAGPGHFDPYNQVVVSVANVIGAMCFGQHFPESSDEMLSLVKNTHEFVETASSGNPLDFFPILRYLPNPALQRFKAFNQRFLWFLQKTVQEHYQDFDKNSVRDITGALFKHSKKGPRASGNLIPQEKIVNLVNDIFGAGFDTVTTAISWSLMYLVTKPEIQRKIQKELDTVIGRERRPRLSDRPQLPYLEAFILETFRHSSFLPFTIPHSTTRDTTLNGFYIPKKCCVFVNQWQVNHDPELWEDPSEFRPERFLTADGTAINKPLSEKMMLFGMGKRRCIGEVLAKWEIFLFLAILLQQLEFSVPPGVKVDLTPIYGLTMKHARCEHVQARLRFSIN
Outline: (§1)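 Recombinant human P450 Supersomes (100 pmol/ml enzyme) in 0.1 M KH2PO4 pH 7.4 with 5 mM MgCl2 and substrate, prewarmed 2 min at 37°C. NADPH (2 mM) started the reaction, with GSH (5 mM) added 3 min later. Controls lacked GSH or NADPH. Aliquots at 0, 0.5 and 1 h were stopped in ice-cold acetonitrile, spun, and supernatants run on LC/MSn.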

Cytochrome P450 3A4 [2] = target: T2, Cytochrome P450 3A4 (Homo sapiens, UniProt P08684); assay: Drug metabolism assessed as human CYP3A4-mediated quinone methide metabolite formation at 10 uM by LC/MS method; assay type: ADME; conditions: recombinant enzyme; outline: as §1
T2 sequence (P08684 whole entry): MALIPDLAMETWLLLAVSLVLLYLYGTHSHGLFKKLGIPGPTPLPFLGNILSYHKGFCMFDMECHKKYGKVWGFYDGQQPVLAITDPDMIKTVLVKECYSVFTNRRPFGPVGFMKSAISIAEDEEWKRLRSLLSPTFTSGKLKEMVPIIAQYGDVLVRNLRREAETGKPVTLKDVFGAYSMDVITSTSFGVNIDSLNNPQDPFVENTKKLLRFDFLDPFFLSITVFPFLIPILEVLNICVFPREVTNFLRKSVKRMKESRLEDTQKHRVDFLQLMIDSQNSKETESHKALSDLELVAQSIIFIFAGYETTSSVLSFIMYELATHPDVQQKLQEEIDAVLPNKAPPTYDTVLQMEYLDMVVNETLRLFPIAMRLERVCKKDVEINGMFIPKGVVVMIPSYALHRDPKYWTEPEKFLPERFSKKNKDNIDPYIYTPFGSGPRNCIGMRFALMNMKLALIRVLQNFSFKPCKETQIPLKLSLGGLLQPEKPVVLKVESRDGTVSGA

Cytochrome P450 2E1 = Cytochrome P450 2E1 (Homo sapiens, UniProt P05181); assay: Drug metabolism assessed as human CYP2E1-mediated quinone methide metabolite formation at 10 uM by LC/MS method; assay type: ADME; conditions: recombinant enzyme; outline: as §1
Cytochrome P450 2E1, sequence (P05181 whole entry): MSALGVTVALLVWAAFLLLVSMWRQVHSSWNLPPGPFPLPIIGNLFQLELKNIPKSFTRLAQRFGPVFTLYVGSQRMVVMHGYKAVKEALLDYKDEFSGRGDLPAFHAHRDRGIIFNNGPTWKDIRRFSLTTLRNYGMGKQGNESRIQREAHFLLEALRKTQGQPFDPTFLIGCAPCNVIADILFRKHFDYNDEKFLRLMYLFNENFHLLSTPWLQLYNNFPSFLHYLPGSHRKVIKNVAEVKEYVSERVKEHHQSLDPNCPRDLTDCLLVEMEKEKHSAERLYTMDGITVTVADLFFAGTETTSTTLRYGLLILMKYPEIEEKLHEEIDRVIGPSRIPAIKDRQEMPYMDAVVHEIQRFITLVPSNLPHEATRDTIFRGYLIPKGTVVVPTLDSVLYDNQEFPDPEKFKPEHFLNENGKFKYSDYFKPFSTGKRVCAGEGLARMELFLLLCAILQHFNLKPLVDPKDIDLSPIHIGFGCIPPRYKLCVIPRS

Cytochrome P450 2C19 = Cytochrome P450 2C19 (Homo sapiens, UniProt P33261); assay: Drug metabolism assessed as human CYP2C19-mediated quinone methide metabolite formation at 10 uM by LC/MS method; assay type: ADME; conditions: recombinant enzyme; outline: as §1
Cytochrome P450 2C19, sequence (P33261 whole entry): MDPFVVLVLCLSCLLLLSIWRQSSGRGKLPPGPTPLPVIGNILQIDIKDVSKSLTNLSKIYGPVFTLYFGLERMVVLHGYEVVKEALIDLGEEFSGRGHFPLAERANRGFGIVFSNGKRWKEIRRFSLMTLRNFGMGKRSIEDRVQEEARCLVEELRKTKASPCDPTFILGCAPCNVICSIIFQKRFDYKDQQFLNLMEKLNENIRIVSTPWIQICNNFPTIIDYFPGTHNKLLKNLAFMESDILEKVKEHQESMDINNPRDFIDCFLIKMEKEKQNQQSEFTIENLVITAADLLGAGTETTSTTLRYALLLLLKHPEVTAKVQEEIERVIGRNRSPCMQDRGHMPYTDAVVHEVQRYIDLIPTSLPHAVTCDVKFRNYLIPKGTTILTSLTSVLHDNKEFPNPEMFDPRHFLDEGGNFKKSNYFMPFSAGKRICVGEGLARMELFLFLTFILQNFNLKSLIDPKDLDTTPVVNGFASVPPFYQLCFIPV

[3] = Retention time of the compound by LC/MS method; assay type: physicochemical
Outline: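 Reversed-phase C18 column (2.1 × 150 mm), 20 µl injection, 0.25 ml/min. A: 10 mM ammonium formate/0.1% formic acid in water. B: acetonitrile/0.1% formic acid. Gradient held at 10% B for 5 min, then to 90% B over 24 min, back to 10% B over 2 min, held 3 min (35 min run). Positive-ion electrospray detection.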

Cytochrome P450 2D6 = Cytochrome P450 2D6 (Homo sapiens, UniProt P10635); assay: Drug metabolism assessed as human CYP2D6-mediated quinone methide metabolite formation at 10 uM by LC/MS method; assay type: ADME; conditions: recombinant enzyme; outline: as §1
Cytochrome P450 2D6, sequence (P10635 whole entry): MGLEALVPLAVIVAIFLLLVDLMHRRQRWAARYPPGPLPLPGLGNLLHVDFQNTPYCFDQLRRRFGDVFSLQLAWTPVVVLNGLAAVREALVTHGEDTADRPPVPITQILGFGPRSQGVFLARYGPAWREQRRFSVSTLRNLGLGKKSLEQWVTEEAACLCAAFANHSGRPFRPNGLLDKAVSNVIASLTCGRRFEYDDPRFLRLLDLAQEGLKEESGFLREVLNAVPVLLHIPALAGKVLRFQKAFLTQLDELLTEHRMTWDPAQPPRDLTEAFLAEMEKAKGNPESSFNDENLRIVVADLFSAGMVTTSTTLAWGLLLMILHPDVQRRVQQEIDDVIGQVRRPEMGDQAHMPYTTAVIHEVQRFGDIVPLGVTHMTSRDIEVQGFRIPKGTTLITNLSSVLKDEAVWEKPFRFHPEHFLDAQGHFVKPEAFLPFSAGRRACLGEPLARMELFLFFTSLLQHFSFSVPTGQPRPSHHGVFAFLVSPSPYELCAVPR

Cytochrome P450 2C9 = Cytochrome P450 2C9 (Homo sapiens, UniProt P11712); assay: Drug metabolism assessed as human CYP2C9-mediated quinone methide metabolite formation at 10 uM by LC/MS method; assay type: ADME; conditions: recombinant enzyme; outline: as §1
Cytochrome P450 2C9, sequence (P11712 whole entry): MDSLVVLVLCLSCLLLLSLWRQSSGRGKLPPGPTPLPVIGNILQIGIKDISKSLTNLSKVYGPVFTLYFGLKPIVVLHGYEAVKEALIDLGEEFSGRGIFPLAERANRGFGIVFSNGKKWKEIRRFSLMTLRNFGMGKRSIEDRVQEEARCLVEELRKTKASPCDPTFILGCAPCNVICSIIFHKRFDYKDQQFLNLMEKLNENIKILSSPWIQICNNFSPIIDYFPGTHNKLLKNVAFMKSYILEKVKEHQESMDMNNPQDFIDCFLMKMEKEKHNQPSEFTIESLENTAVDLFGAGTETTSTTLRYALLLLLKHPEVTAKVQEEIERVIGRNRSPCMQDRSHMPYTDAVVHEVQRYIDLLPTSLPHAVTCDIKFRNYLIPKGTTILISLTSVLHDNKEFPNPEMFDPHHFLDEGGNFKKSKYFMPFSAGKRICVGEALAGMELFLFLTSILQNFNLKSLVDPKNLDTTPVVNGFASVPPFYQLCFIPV

Liver microsome [4] = assay: Drug metabolism in human liver microsomes assessed as quinone methide metabolite formation at 10 uM by LC/MS method; assay type: ADME
Outline: (§2)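 Pooled human liver microsomes (1 mg/ml protein) in 0.1 M KH2PO4 pH 7.4 with 5 mM MgCl2 and substrate, prewarmed 2 min at 37°C with shaking. Started with 2 mM NADPH, then 5 mM GSH added 3 min later. Controls omitted GSH or NADPH. Samples at 0, 0.5 and 1 h quenched in ice-cold acetonitrile, centrifuged, supernatant analysed by positive-ion ESI LC/MSn.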

Liver microsome [5] = assay: Drug level in human liver microsomes treated with 10 uM [2-(6-(4-(4-(2,4-difluorobenzyl)phthalazin-1-yl)piperazin-1-yl)pyridin-3-yl)propan-2-ol] by LC/MS method; assay type: ADME; outline: as §2
Cytochrome P450 3A4 [6] = target: T2, Cytochrome P450 3A4; assay: Drug metabolism assessed as human CYP3A4-mediated compound formation using 10 uM [2-(6-(4-(4-(2,4-difluorobenzyl)phthalazin-1-yl)piperazin-1-yl)pyridin-3-yl)propan-2-ol] by LC/MS method; assay type: ADME; conditions: recombinant enzyme; outline: as §1

Structure (SMILES)	half-life [1] [h]	Retention_time [3] [min]	Drug metabolism (Liver microsome [5])	Drug metabolism (Cytochrome P450 3A4 [6])	also measured
C/C=C(/C(=C1C=CC(=O)C=C1)c1ccc(OCCN(C)C)cc1)c1ccccc1	3				
CC(C)(O)c1ccc(N2CCN(c3nnc(Cc4ccc(F)cc4F)c4ccccc34)CC2)nc1		14.8			Drug metabolism (Cytochrome P450 1A2): metabolite_not_detected; Drug metabolism (Cytochrome P450 3A4 [2]): metabolite_detected; Drug metabolism (Cytochrome P450 2E1): metabolite_not_detected; Drug metabolism (Cytochrome P450 2C19): metabolite_not_detected; Drug metabolism (Cytochrome P450 2D6): metabolite_not_detected; Drug metabolism (Cytochrome P450 2C9): metabolite_not_detected; Drug metabolism (Liver microsome [4]): metabolite_detected
CC(C)(O)c1ccc(N2CCN(c3nnc(/C=C4\C=CC(=O)C=C4F)c4ccccc34)CC2)nc1		17.46	metabolite_detected	metabolite_detected	
CC(C)(O)c1ccc(N2CCN(c3nnc(Cc4cc(SC[C@H](NC(=O)CC[C@H](N)C(=O)O)C(=O)NCC(=O)O)c(O)cc4F)c4ccccc34)CC2)nc1		9.92	metabolite_detected	metabolite_detected	
C/C=C(/C(=C1C=CC(=O)C=C1)c1ccccc1)c1ccccc1	4				
